# Hep lipid drop: modulators of hepatic lipid droplet formation; AML12 mouse hepatocytes, oleate lipid droplets, BODIPY imaging; inhibition, % at 6.5 µM; 240,000 compounds, 0.4% hits;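 active means lipid droplet intensity inhibited by at least 50%, with more than 500 cells counted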
#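 Material – AML12 mouse liver cells · Also added – oleate loading, 100 µM · Compound dosing – 6.5 µM single-point dosing · Times – overnight treatment with compound plus oleate · Measured by – fluorescence imaging, 20x objective, two fields per well · Read-out – percent inhibition of filter-corrected integrated lipid droplet intensity per well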
# CHT block: inhibits the human high affinity choline transporter | 310,000 compounds, 0.86% hits | B-score at 10 µM | AID 488975 | CHT-expressing cells, membrane potential dye, choline response; active compounds read low | Q9GZV3;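 active means B-score over 3 SD under the library average, and starting fluorescence ratio not unusually high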;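 further: choline stimulus applied at its EC90 after an EC20 pre-addition; B-score computed on integrated fluorescence ratio after choline addition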
# Target sequence (Q9GZV3 whole entry, looked up): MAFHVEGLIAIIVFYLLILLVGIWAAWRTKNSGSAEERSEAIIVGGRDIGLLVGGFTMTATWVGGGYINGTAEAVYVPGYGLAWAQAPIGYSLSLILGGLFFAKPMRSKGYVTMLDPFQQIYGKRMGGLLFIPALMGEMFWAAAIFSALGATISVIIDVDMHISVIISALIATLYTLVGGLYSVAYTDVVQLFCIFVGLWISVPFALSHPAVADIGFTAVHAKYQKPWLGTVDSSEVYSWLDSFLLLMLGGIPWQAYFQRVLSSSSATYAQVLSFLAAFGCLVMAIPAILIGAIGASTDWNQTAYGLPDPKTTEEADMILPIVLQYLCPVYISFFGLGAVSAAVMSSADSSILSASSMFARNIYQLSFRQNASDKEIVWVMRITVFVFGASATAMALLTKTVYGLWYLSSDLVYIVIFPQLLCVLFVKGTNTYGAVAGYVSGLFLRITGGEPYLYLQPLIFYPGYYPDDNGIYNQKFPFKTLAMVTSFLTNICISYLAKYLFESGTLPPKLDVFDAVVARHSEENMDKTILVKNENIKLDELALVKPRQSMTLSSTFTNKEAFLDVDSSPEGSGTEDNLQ
# HSF1 inh: HSF1 inhibition; NIH3T3-HGL HSE-luciferase, MG132-induced, luminescence 8 h; active compounds read low; activity change, negative = inhibition, % at 7.5 µM (by protocol); 300,000 compounds, 0.77% hits; AID 2098;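 active means more than half of replicate wells show activity change below -50%, luminescence cut by over half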;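 further: luciferase reports HSF-1 transcriptional activity via heat shock element; 0% = median of DMSO wells and -100% = zero luminescence signal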
# HSF1 activator: increases HSF-1 driven luciferase reporter signal. 300,000 compounds, 1.7% hits. NIH3T3-HGL HSF-1 luciferase reporter, MG132, 8 h; 100% = twice DMSO control signal. activation, % at 9 µM;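 active means mean replicate activation of at least 50% with a set share of replicates each reaching 50%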;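 further: 0% = median of the neutral control wells and 100% = twice that signal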
# PHOSPHO1 block: blocks human PHOSPHO1 phosphatase activity; Q8TCT1; recombinant PHOSPHO1, absorbance phosphatase assay; inhibition, % at 13.3 µM; 290,000 compounds, 1.1% hits; AID 1565; in the data active means inhibition above about 60%
# CHT allo act: allosterically activates the human high affinity choline transporter; Q9GZV3; B-score at 10 µM; AID 488977; CHT-expressing cells, membrane potential dye, choline EC20; active compounds read high; LV-AA mutant CHT in HEK293 cells; 310,000 compounds, 0.49% hits;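 active means initial fluorescence not abnormally high and integrated response B-score, plate-corrected, over 3 SD above library mean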
# Active calls of the source: *; i = inactive; / = no result given. Sampled rows, rich in hits. Any-hit rate of the full collection: about 4.9%.
SMILES,Hep lipid drop,CHT block,HSF1 inh,HSF1 activator,PHOSPHO1 block,CHT allo act
COCCn1nnnc1C(c1ccc(Cl)cc1)N1CCSCC1 (stereo not given),/,i,-2,-5,74*,i
CC(CCc1ccccc1)NC(=O)/C=C/c1ccc(F)cc1 (stereo not given),3,i,5,15,-15,i
COc1ccc(-c2cc([C@H]3[C@H]4C=CC[C@@H](C)[C@@H]4C(=O)N3Cc3ccccc3)ccc2F)cc1OC,-38,i,12,16,18,i
Cc1ccc(NC(=O)CSc2nnc3c(n2)[nH]c2ccccc23)cc1,-1,i,-6,-1,35,i
COC(=O)c1ccc(C)c(NS(=O)(=O)c2ccc3c(c2)OCCO3)c1,-6,i,-7,-5,34,i
O=C(Cc1ccc(Cl)cc1)N/N=C/c1cccs1,-11,i,-12,-1,49,i
O=C(CN1CCN(C(=O)c2ccco2)CC1)Nc1cc(C(F)(F)F)ccc1Cl,/,i,-1,8,1,i
O=C1c2ccccc2C(=O)N1CCCC(=O)N1CCc2ccccc21,-6,i,-6,-16,5,i
Cc1ccc(OCC(=O)Nc2ccc3c(c2)nc(CCN2CCCCC2)n3C)cc1,-1,i,61,76*,7,i
COc1cccc(N2CCN(S(=O)(=O)c3ccc4c(c3)N(C(C)=O)CCO4)CC2)c1,14,i,15,15,26,i
Cc1ccc(S(=O)(=O)N(C)c2c(C)ccc(S(=O)(=O)N3CCN(C=O)CC3)c2C)cc1,-1,i,1,-4,1,i
O=C(Nc1cccc(C(F)(F)F)c1)c1cc2ncc(Br)cn2n1,8,i,-4,-1,-4,i
Cc1ccc(C(=O)Nc2ncccc2C)cc1S(=O)(=O)N1CCCCC1,/,i,3,14,/,i
Cc1cccc(Cn2c(N3CCN(C)CC3)nc3c2c(=O)[nH]c(=O)n3C)c1,8,i,4,5,3,i
CCC(=O)N1CCN(c2ccc(NC(=O)COc3ccc(C)cc3C)cc2)CC1,-25,i,97,110*,6,i
CCCC(=O)Nc1ccc(Cl)c(NC(=O)c2cccnc2)c1,-12,i,-87*,-89,18,i
Cc1ccc(C(=O)NC(=S)Nc2cccc3c(C)cc(C)nc23)cc1,/,i,1,17,6,i
COC(=O)CNC(=O)C(NC(=O)c1ccc(Cl)cc1)C(C)C (stereo not given),-3,i,10,19,-4,i
C/C=C\C=C/C(=O)Nc1cccc(C2=NOC3(C2)C[C@@H](C(N)=O)N(C(=O)C2(C)CC2)C3)c1 (stereo not given in full),-7,i,-3,/,-22,i
O=C(CSC1CS(=O)(=O)c2cc([N+](=O)[O-])ccc21)NNC(=O)c1ccc(Cl)cc1 (stereo not given),-1,i,16,61*,46,i
CCOc1ccc(C(=O)Nc2ccccc2N2CCN(C(=O)c3ccccc3)CC2)cc1[N+](=O)[O-],4,i,0,13,27,i
CCOc1cc(N2CCOCC2)c(OCC)cc1NC(=O)Cc1cccc2ccccc12,7,i,74,121*,35,i
Cc1ccccc1Oc1cc(NC(=O)CCCn2nc(C)c([N+](=O)[O-])c2C)cc([N+](=O)[O-])c1,-61,i,10,29,-7,i
CCOc1ccccc1/C=C(/NC(=O)c1ccccc1)C(=O)NCC(=O)O,52*,i,-6,-7,-9,i
Clc1ccc2c(N/N=C/c3ccccc3Br)ccnc2c1,8,i,27,66*,-25,i
SMILES,Hep lipid drop,CHT block,HSF1 inh,HSF1 activator,PHOSPHO1 block,CHT allo act
COc1cc(/C=C2\N=C3CCCCCN3C2=O)ccc1O,-5,i,0,7,67*,i
O=C(Cc1c[nH]c2ccccc12)N1CCN(c2ccccc2)CC1,18,i,-4,4,28,i
O=[N+]([O-])c1ccc(-c2cnc(SCc3ccccc3Cl)[nH]2)cc1,/,i,24,56*,56,i
O=C(CCNS(=O)(=O)c1ccc(Br)cc1)NCCc1ccc(Cl)cc1,-8,i,14,18,-9,i
Cc1ccc(NC(=O)Nc2ccc(Cl)cn2)cc1,3,/,40,77*,-1,/
COc1ccc(-c2nc(NC(=O)c3ccc(OCC(=O)N4CCOCC4)c(OC)c3)sc2C)cc1,96*,i,-6,12,1,i
CNC(=S)N1N=C(c2ccc(C)cc2)CC1c1ccc(Br)cc1 (stereo not given),-12,i,6,18,5,i
CC(C)CNC(=S)N1CCN(C(c2ccccc2)c2ccccc2)CC1,-3,i,-4,20,-12,i
CC(C)(C)NC(=O)CSc1nnc(Cc2ccc3c(c2)OCO3)n1C1CCCCC1,/,i,5,-5,38,i
Cc1snc(SCC(=O)c2ccc(Cl)cc2)c1C#N,/,i,27,37,84*,i
S=C(NCCSCc1ccc(Cl)cc1Cl)Nc1ccccc1,/,i,35,52*,9,i
Nc1ccc(C2=Nc3cccc4cccc(c34)N2)cc1,-5,/,31,73*,-12,/
COC(=O)[C@@H](Cc1c[nH]c2ccccc12)NC(=O)c1ccc2c(c1)OCO2,8,i,30,70*,22,i
O=C(/C(=C(\[O-])c1ccccc1)[n+]1ccc2ccccc2c1)c1ccc([N+](=O)[O-])cc1,0,i,-64*,-72,-7,i
Cc1cccc(CN2C3=NCCCN3c3ccccc32)c1,-29,i,-4,6,20,i
O=C(Nc1cccc(Cl)c1Cl)c1snnc1-c1ccccc1,/,i,-86*,-89,26,i
COc1cccc2cc3c(=O)oc4ccccc4c3nc12,/,i,-1,-4,23,i
CCOc1ccc(N=C(NN)c2ccc3ccccc3n2)cc1,10,i,-82*,-84,-9,i
O=C(CSc1nnc(-c2ccccc2)n1-c1ccc(Cl)cc1)NC1CCS(=O)(=O)C1 (stereo not given),5,i,5,22,11,i
CSCC[C@H](NC(=O)[C@@H]1CSC2c3ccccc3C(=O)N21)C(=O)NC1CCCC1 (stereo not given in full),-17,i,-9,-8,28,i
c1ccc(CCSc2nccn2-c2ccccc2)cc1,/,i,36,58*,-26,i
COc1ccc(S(=O)(=O)N2CCN(C(=O)C3CCCCC3)CC2)cc1,-1,i,-5,-1,23,i
c1ccc2c(c1)CC1(CCCCC1)n1nnnc1-2,-6,i,-59*,-66,20,i
COC(=O)Nc1sc2c(c1C(=O)NC1CC1)CCCCCC2,17,i,-1,0,88*,i

# Source: PubChem BioAssay (several laboratories)
